The subject of data set [1] is RPMI-8226. As to the kind of experiment: Antiproliferative activity against human RPMI8226 cells after 48 hrs by SRB assay. The settings on record: RPMI-8226, 48 h. It counts as functional. A digest of the protocol:
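Cells were exposed to test compounds at the indicated concentrations for 48 h. They were then fixed with 10% trichloroacetic acid, stained 30 min with 0.4% SRB in 1% AcOH, and washed with 1% AcOH. Bound dye was solubilized in 10 mM Tris base and OD read at 510 nm. Lines cultured in RPMI 1640 with 20% FBS and penicillin/streptomycin, 37°C, 5% CO2.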

Data set [2] has as its system NCI-H929. As to the kind of experiment: Induction of apoptosis in human NCI-H929 cells at 5 uM after 24 hrs in presence of bortezomib by Annexin V/propidium iodide staining based flow cytometry. It counts as functional, cell-based.
Data set [3] can be described thus: Apparent permeability from basolateral to apical side in human Caco2 cells at 10 uM after 2 hrs by LC-MS/MS analysis. Type of data set: ADME, cell-based. The settings on record: Caco-2. A digest of the protocol: (§1)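 Caco-2 cells seeded at 8.4 × 10^4 cells/cm2 on polycarbonate inserts for 21 days. For A→B, donor was apical (HBSS/MES pH 6.5, 10 µM compound) and receiver basolateral (HBSS/HEPES pH 7.4). For B→A, donor was basolateral (HBSS/HEPES pH 7.4, 10 µM) and receiver apical (HBSS/MES pH 6.5). Incubated at 37 °C for 2 h. Receiver sampled at 30, 60, 90 and 120 min, donor at 0 and 120 min.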

Data set [4] concerns Salmonella typhimurium. Kind of data set: Mutagenicity in Salmonella typhimurium TA100 assessed as increase in number of revertant colonies at 3 to 3000 ug/plate in absence of S9 fraction by Ames test. Type of data set: toxicity. Particulars: salmonella enterica subsp. enterica serovar typhimurium. A digest of the protocol:
(§2)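 Ames test, TA98 and TA100. Overnight broth cultures preincubated 20 min at 35-37 °C with compound (DMSO stock) plus Aroclor 1254-induced rat liver S9 mix or PBS, then plated in top agar with 0.05 mM histidine/biotin. Final 3-3000 µg/plate; revertants counted after 72 h at 37 °C. ≥3-fold over vehicle = mutagenic; ≤50% = cytotoxic.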

Data set [5] relates to RPMI-8226. As to the kind of experiment: Cell cycle arrest in human RPMI8226 cells assessed as accumulation at sub-G1 phase at 5 uM after 24 hrs by propidium iodide staining based flow cytometry (reference value: 12.25%). Type of data set: functional.
For data set [6], the system named is Mus musculus. Kind of data set: Toxicity in Balb/c mouse assessed as change in body weight at 50 to 200 mg/kg, ip administered once daily for 1 week measured for 1 week. It counts as organism-based. Particulars: in vivo, 168 h. An outline of the steps:
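Male 8-week balb/c mice, ten per dose, given compound ip once daily for 7 days at 50, 100 or 200 mg/kg, then monitored one week. Body weight recorded over 14 days. MTD = highest dose with no drug-related moribund state or death and weight loss under 20%.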

The subject of data set [7] is RPMI-8226. Kind of data set: Cell cycle arrest in human RPMI8226 cells assessed as accumulation at G2/M phase at 5 uM after 24 hrs by propidium iodide staining based flow cytometry (reference value: 23.94%). It counts as functional.
The test system of data set [8] is NCI-H929. As to the kind of experiment: Cell cycle arrest in human NCI-H929 cells assessed as accumulation at sub-G1 phase at 5 uM after 24 hrs by propidium iodide staining based flow cytometry (reference value: 5.59%). Type of data set: functional.
For data set [9], the system named is RPMI-8226. Kind of data set: Cell cycle arrest in human RPMI8226 cells assessed as accumulation at sub-G1 phase at 5 uM after 24 hrs in presence of bortezomib by propidium iodide staining based flow cytometry (reference value: 12.25%). It counts as functional.
For data set [10], the system named is RPMI-8226. As to the kind of experiment: Cell cycle arrest in human RPMI8226 cells assessed as accumulation at S phase at 5 uM after 24 hrs by propidium iodide staining based flow cytometry (reference value: 19.53%). Type of data set: functional.
In data set [11] the test system is Mus musculus. As to the kind of experiment: Toxicity in nude mouse xenografted with human RPMI8226 cells assessed as change in body weight at 30 mg/kg, iv or ip administered for 5 days followed by 2 days off for 35 days. It counts as organism-based. Particulars: in vivo. A digest of the protocol: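 Male 8-week nude mice implanted sc with 1×10^7 RPMI 8226 cells, randomized at ~200 mm3 (n = 8). […] Vehicle: 0.5% EtOH/0.5% Cremophor in 5% dextran.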

The test system of data set [12] is RPMI-8226. Kind of data set: Cell cycle arrest in human RPMI8226 cells assessed as accumulation at G2/M phase at 5 uM after 24 hrs in presence of bortezomib by propidium iodide staining based flow cytometry (reference value: 23.94%). Type of data set: functional.
The test system of data set [13] is NCI-H929. Kind of data set: Cell cycle arrest in human NCI-H929 cells assessed as accumulation at S phase at 5 uM after 24 hrs by propidium iodide staining based flow cytometry (reference value: 13.5%). Type of data set: functional.
Data set [14] in a line: Apparent permeability from basolateral to apical side in human Caco2 cells assessed as drug recovery at 10 uM after 2 hrs by LC-MS/MS analysis. Type of data set: ADME, cell-based. Particulars: Caco-2, read-out: Drug recovery. An outline of the steps: as §1
Data set [15] concerns NCI-H929. Kind of data set: Induction of apoptosis in human NCI-H929 cells at 5 uM after 24 hrs by Annexin V/propidium iodide staining based flow cytometry. Type of data set: functional, cell-based.
A short description of data set [16]: Half life in human hepatocytes at 10 uM by LC-MS/MS analysis. It counts as ADME, cell-based, Hepatocyte. An outline of the steps: (§3)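 Substrate depletion in cryopreserved hepatocytes (male SD rat, male beagle dog, human). Compound at 10 µM incubated at 37 °C for up to 4 h. Cell density approximately 0.5 × 10^6 hepatocytes/well for rat and dog, 0.24 × 10^6/well for human. Half-life and CLint derived from depletion; % remaining at 60 min also reported.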

Data set [17] deals with RPMI-8226. As to the kind of experiment: Cell cycle arrest in human RPMI8226 cells assessed as accumulation at G0/G1 phase at 5 uM after 24 hrs in presence of bortezomib by propidium iodide staining based flow cytometry (reference value: 44.67%). It counts as functional.
In data set [18] the test system is Salmonella typhimurium. As to the kind of experiment: Mutagenicity in Salmonella typhimurium TA98 assessed as increase in number of revertant colonies at 3 to 3000 ug/plate in presence of S9 fraction by Ames test. It counts as toxicity. The settings on record: salmonella enterica subsp. enterica serovar typhimurium. An outline of the steps: as §2
Data set [19] has as its system U-266. Kind of data set: Cell cycle arrest in human U266 cells assessed as accumulation at S phase at 5 uM after 24 hrs in presence of bortezomib by propidium iodide staining based flow cytometry (reference value: 14.05%). Type of data set: functional.
Data set [20] concerns RPMI-8226. As to the kind of experiment: Antitumor activity against human RPMI8226 cells xenografted in nude mouse assessed as tumor growth inhibition at 30 mg/kg, iv or ip administered for 5 days followed by 2 days off for 35 days cotreated with bortezomib relative to control. Particulars: read-out: TGI. It counts as functional. An outline of the steps: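 RPMI 8226 cells (1 × 10^7) implanted s.c. in eight-week-old male nude mice. At mean tumor volume 200 mm3, mice randomized into four groups (n = 8). Caliper measurement every 3–4 days, volume L×W²/2. %TGI computed from treated versus control volume changes relative to time 0.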

Data set [21] has as its system U-266. As to the kind of experiment: Cell cycle arrest in human U266 cells assessed as accumulation at S phase at 5 uM after 24 hrs by propidium iodide staining based flow cytometry (reference value: 14.05%). It counts as functional.
Data set [22] in a line: Intrinsic clearance in human hepatocytes at 10 uM by LC-MS/MS analysis. Particulars: read-out: CLH. It counts as ADME, cell-based, Hepatocyte. An outline of the steps:
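Cryopreserved hepatocytes (Sprague-Dawley rat, beagle dog, human) incubated with compound at 10 µM, 37 °C, for up to 4 h. About 0.5×10^6 cells/well for rat and dog, 0.24×10^6 for human.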

In data set [23] the test system is RPMI-8226. As to the kind of experiment: Cell cycle arrest in human RPMI8226 cells assessed as accumulation at G0/G1 phase at 5 uM after 24 hrs by propidium iodide staining based flow cytometry (reference value: 44.67%). It counts as functional.
The nature of data set [24]: Half life in Sprague-Dawley rat hepatocytes at 10 uM by LC-MS/MS analysis. It counts as ADME, cell-based, Hepatocyte. A digest of the protocol:
as §3

Activity calls are given as the source filed them. No cut-off for these calls is given here.

Regarding `O=C(NO)c1ccc(CNc2cccc3ncccc23)cc1`, the 50% growth inhibitory concentration (GI50) with RPMI-8226 [1] was 11 µM.
In the case of `O=C(NO)c1ccc(CNc2cccc3cccnc23)cc1`, the outcome with NCI-H929 [2] and in the data set on NCI-H929 [15] was Active. In addition, in data set [3], the Papp B→A at 2 h, 10 µM worked out at 20.1 ×10⁻⁶ cm/s. Besides, the Activity entry in the data set on Salmonella typhimurium [4] is “Non-Toxic”; in the data set with RPMI-8226 [5], 12.88%; with Mus musculus [6], “Non-Toxic”; with RPMI-8226 [7], 31.53%; in the data set on NCI-H929 [8], 24.71%; with RPMI-8226 [9], 84.18%. In addition, the Activity in the data set with RPMI-8226 [10] was 15.19%; in the data set with Mus musculus [11], “Non-Toxic”; with RPMI-8226 [12], 2.33%; with NCI-H929 [13], 8.55%; with RPMI-8226 [17], 6.3%; in the data set on Salmonella typhimurium [18] it was “Non-Toxic”. The Activity was 7.56% in the data set on U-266 [19], 6.12% with U-266 [21] and 41.95% in the data set on RPMI-8226 [23]. Besides, in [14], the recovery at 2 h, 10 µM was determined as 69%. This molecule also registered a GI50 in the data set on RPMI-8226 [1] of 7.49 µM. Further, the half-life at 10 µM in data set [16] came to 4 h; in [24], 0.93 h. For the same molecule, in the data set on RPMI-8226 [20], the inhibition in vivo at 30 mg/kg turned out to be 86.2%. Moreover, the CLint scaled at 10 µM in data set [22] is 32.5 mL/min/kg.

Values taken from ChEMBL document CHEMBL4024792, “(N-Hydroxycarbonylbenylamino)quinolines as Selective Histone Deacetylase 6 Inhibitors Suppress Growth of Multiple Myeloma in Vitro and in Vivo” (J Med Chem, 2018).
